One assay has as its system HT-29. As to the kind of experiment: Antiproliferative activity against human HT-29 cells assessed as cell growth inhibition after 48 hrs by sulforhodamine B assay. It counts as functional, cell-based. Conditions: HT-29, 48 h. In short, it runs like this: (§1)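 NCI-style SRB screen with minor changes. Cells seeded per well in DMEM with 5% FBS: HT-29 4.0 x 10^3, M21 3.0 x 10^3, MCF-7 2.5 x 10^3, HT-1080 2.5 x 10^3. After 24 h, serially diluted drug was added at 50 µM to 1 nM final, DMSO <0.5%, for 48 h. Fixed with cold TCA, stained with SRB, read at 530–568 nm against plates fixed on treatment day. At least two experiments in triplicate, CV <10%.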

The subject of another assay is MCF7. Put plainly: Antiproliferative activity against human MCF7 cells assessed as cell growth inhibition after 48 hrs by sulforhodamine B assay. The format is functional, cell-based. To be noted: MCF7, 48 h. In a few lines: as §1
The test system of assay [1] is M21. As to the kind of experiment: Induction of cell cycle arrest in human M21 cells assessed as cells accumulation at G0/G1 phase at 760 nM after 24 hrs by flow cytometry (reference value: 54.5%). The format is functional.
The target in assay [2] is T1, Tubulin beta (Homo sapiens) (UniProt P68371+Q9H4B7+Q13509+P04350+Q3ZCM7+P07437+Q13885+Q9BVA1+Q9BUF5+A6NNZ2). Put plainly: Binding affinity to Tubulin beta in human M21 cells assessed as tubulin acylation at 1500 nM after 24 hrs by electrophoretic mobility shift assay. The format is cell-based.
Assay [3] concerns M21. As to the kind of experiment: Induction of microtubule depolymerization and cytoskeleton disruption in human M21 cells at 760 nM after 16 hrs by immunofluorescence assay.
Assay [4] has as its system M21. Put plainly: Antiproliferative activity against human M21 cells assessed as cell growth inhibition after 48 hrs by sulforhodamine B assay. It counts as functional, cell-based. Conditions: M21, 48 h. In short, it runs like this:
as §1

Assay [5] has as its system M21. Put plainly: Induction of cell cycle arrest in human M21 cells assessed as cells accumulation at G2/M phase at 760 nM after 24 hrs by flow cytometry (reference value: 22.1%). It counts as functional.
Assay [6] has as its system M21. Put plainly: Induction of cell cycle arrest in human M21 cells assessed as cells accumulation at subG1 phase at 760 nM after 24 hrs by flow cytometry (reference value: 1.2%). The format is functional.
Assay [7] in a line: Antiproliferative activity against human HT1080 cells assessed as cell growth inhibition after 48 hrs by sulforhodamine B assay. The format is functional, cell-based. Conditions: HT-1080, 48 h.
The test system of assay [8] is M21. Put plainly: Induction of cell cycle arrest in human M21 cells assessed as cells accumulation at S phase at 760 nM after 24 hrs by flow cytometry (reference value: 22.2%). It counts as functional.
Assay [9] concerns the target T1, Tubulin beta (Homo sapiens). As to the kind of experiment: Binding affinity to Tubulin beta in human M21 cells assessed as tubulin acylation at 3100 nM after 24 hrs by electrophoretic mobility shift assay. It counts as cell-based.
Assay [10] concerns M21. As to the kind of experiment: Induction of cell cycle arrest in human M21 cells assessed as cells accumulation at S phase at 24 nM after 24 hrs by flow cytometry (reference value: 22.2%). It counts as functional.
In assay [11] the test system is M21. As to the kind of experiment: Induction of cell cycle arrest in human M21 cells assessed as cells accumulation at subG1 phase at 24 nM after 24 hrs by flow cytometry (reference value: 1.2%). The format is functional.
The subject of assay [12] is M21. Put plainly: Induction of microtubule depolymerization and cytoskeleton disruption in human M21 cells at 24 nM after 24 hrs by immunofluorescence assay. The format is functional, cell-based.
The test system of assay [13] is M21. Put plainly: Induction of cell cycle arrest in human M21 cells assessed as cells accumulation at G0/G1 phase at 24 nM after 24 hrs by flow cytometry (reference value: 54.5%). The format is functional.
The test system of assay [14] is M21. As to the kind of experiment: Induction of cell cycle arrest in human M21 cells assessed as cells accumulation at G2/M phase at 24 nM after 24 hrs by flow cytometry (reference value: 22.1%). The format is functional.

The structures appear in SMILES notation. The source made the active and inactive calls. The calls are words filed in the database; no cut-off is given here.

For the compound `O=C(NCCCl)Nc1ccc(/C=C\c2cccc(Cl)c2)cc1`, the IC50 turned out to be 0.13 µM in the assay on HT-29, 0.2 µM in the assay with MCF7, 0.17 µM with M21 [4] and 0.17 µM in [7]. Further, the Activity with M21 [1] is 2.1%; with M21 [5], 92%; with M21 [6] it was 2.2%; in the assay on M21 [8], 3.7%. For the same compound, the outcome (in assay [2]; in the assay on M21 [3]; in assay [9]) was Active.
Turning to `COc1cc2c(c(OC)c1OC)-c1ccc(OC)c(=O)cc1[C@@H](NC(C)=O)CC2` [COLCHICINE], the Activity is reported as 11.8% with M21 [10], 2.4% in the assay with M21 [11], 27.9% in the assay on M21 [13] and 57.9% with M21 [14]. In addition, the outcome with M21 [12] was Active.

Values taken from ChEMBL document CHEMBL3588763, “Styryl-N-phenyl-N'-(2-chloroethyl)ureas and styrylphenylimidazolidin-2-ones as new potent microtubule-disrupting agents using combretastatin A-4 as model” (Eur J Med Chem, 2015).
